Results from paper PMC9049676 (RSC Advances, 2020).

Tests used:
Format in all cases: cell-based, human
T24 = assay: MTT cytotoxicity assay, T24; conditions: read-out: IC50 T24, cells treated for 24 h
Procedure, shortened: (§1)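 Tumour lines and the normal liver line HL-7702 came from the Shanghai Cell Bank. Cells were cultured in RPMI 1640 or DMEM with 10% FBS and 1% streptomycin at 37 °C, 5% CO2. Cells were exposed to test compounds, and viability was read by MTT reduction to derive IC50. Cisplatin was run as reference control.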

Hep-G2 = assay: MTT cytotoxicity assay, Hep-G2; conditions: read-out: IC50 Hep-G2, cells treated for 24 h
Procedure, shortened: as §1

NCI-H460 = assay: MTT cytotoxicity assay, NCI-H460; conditions: read-out: IC50 NCI-H460, cells treated for 24 h
Procedure, shortened: as §1

HL-7702 = assay: MTT cytotoxicity assay, normal liver cell line HL-7702; conditions: read-out: IC50 HL-7702, cells treated for 24 h
Procedure, shortened: as §1

Q: For `N.N.[Cl][Pt][Cl]` [Cisplatin], which IC50 (T24) is on record?
A: Its IC50 is 22.9 ± 0.93 µM.

Q: What about the IC50 (Hep-G2) of the same molecule?
A: Its IC50 is 19.6 ± 1.39 µM.

Q: What about the IC50 (NCI-H460) of the same molecule?
A: The IC50 was 11.7 ± 2.26 µM.

Q: What about the IC50 (HL-7702) of the same molecule?
A: The IC50 was 13.4 ± 1.56 µM.
